# In PMC7241432 (ACS infectious diseases, 2019):
# Like-named read-outs stand apart in the source and are kept apart here.
# Tests used:
# [1] = Stability / PYR release in cell-free medium; type: physicochemical
# In short: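 PYR measured colorimetrically: cell-free medium (R or nitrite-containing NR medium) mixed 1:1 with 0.01 M ferric nitrate in 0.1 N sulfuric acid and shaken 5–10 min at room temperature. Fe3+–PYR complex read by absorbance at 600 nm. Concentration taken from a linear sodium-PYR standard curve. Free PYR followed over 24 h (R medium) and 48 h (NR medium).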
# [2] = test system: Mtb; type: cell-based, Mycobacterium tuberculosis
# [3] = test system: methicillin-sensitive S. aureus; assay: Antimicrobial spectrum MIC90, MSSA; type: cell-based; details: Staphylococcus aureus, 24 h
# [4] = test system: Mtb strain H37Rv; assay: microbe, parasite or virus in culture; type: cell-based, Mycobacterium tuberculosis; details: for MBC: Mycobacterium tuberculosis, H37RV
# [5] = molecular target: T1, BlaC (Mycobacterium tuberculosis, UniProt P9WKD3); type: biochemical; details: 100 μM compound, 1 μM BlaC, 10 min
# T1 sequence (P9WKD3 35-307): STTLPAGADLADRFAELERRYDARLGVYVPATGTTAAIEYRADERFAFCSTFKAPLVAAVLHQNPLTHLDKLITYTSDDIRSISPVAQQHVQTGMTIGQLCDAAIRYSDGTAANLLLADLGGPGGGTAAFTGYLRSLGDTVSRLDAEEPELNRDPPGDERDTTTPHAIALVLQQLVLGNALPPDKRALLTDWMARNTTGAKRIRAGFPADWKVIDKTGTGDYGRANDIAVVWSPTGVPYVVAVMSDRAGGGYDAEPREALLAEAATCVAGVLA
# [6] = test system: Mtb; details: 14-day exposure of hypoxic Mtb, plus clavulanate; cited from earlier work
# [7] = test system: luxAB (luciferase) containing strain of Mtb H37Rv; type: cell-based, Mycobacterium tuberculosis; details: hypoxic conditions, control
structure (smiles),measurement,setting,value
"O=C(O)CSc1cccc[n+]1[O-] [Compound 10, 2-(carboxymethylthio)pyridine-N-oxide]",PYR release in cell-free medium,"[1]; Fe3+-PYR complex, absorbance at 600 nm",not released
"[O-][n+]1ccccc1S [PYR, pyrithione]",reduction of CFU of R Mtb,[2],> 5 orders of magnitude
same,time to reduce CFU of R Mtb by >5 orders of magnitude,[2],≤ 24 h
same,MIC90,[3],25 µM
same,stability of free PYR in the medium used for NR conditions,[1]; NR medium,largely disappeared over 48 h
same,stability of free PYR in the medium used for R conditions,[1]; R medium,at least 24 h
same,potency relative to cephalosporin 1a,[4],equipotent on a molar basis
same,MBC,[4]; read-out: MBC NR CARA,1.25 µM
same,MBC,[4]; read-out: MBC NR CARA + 25 μM Clav,1.25 µM
same,MBC,[4]; read-out: MBC R CARA,1.25 µM
same,MBC,[4]; read-out: MBC R CARA + 25 μM Clav,1.25 µM
CC(=O)OCC1=C(C(=O)O)N2C(=O)[C@@H](NC(=O)Cc3cccs3)[C@H]2SC1 [cephalothin],UV-visible absorption spectrum after incubation with BlaC,[5],did not change
C[C@@H](O)[C@H]1C(=O)N2C(C(=O)O)=C(S[C@@H]3CN[C@H](C(=O)N(C)C)C3)[C@H](C)[C@H]12 [meropenem],reduction in colony-forming units (CFUs),[6],ca. 1 order of magnitude
CO[C@H]1/C=C/O[C@@]2(C)Oc3c(C)c(O)c4c(O)c(c(/C=N/N5CCN(C)CC5)c(O)c4c3C2=O)NC(=O)/C(C)=C\C=C\[C@H](C)[C@H](O)[C@@H](C)[C@@H](O)[C@@H](C)[C@H](OC(C)=O)[C@@H]1C [rifampicin],activity in LORA,[7],lost activity
